Data on four molecules can be found in publication PMC2963086 (Analytical biochemistry, 2010).

Where “and” joins values, the source holds several entries; their conditions need not be identical. Equal entries are not always repeated. Where two headings read alike, the source gives them in different places.

For data set [1], the target named is T1, Formate dehydrogenase (FDH) (Candida boidinii, UniProt O13437).
T1 sequence (O13437 1-364): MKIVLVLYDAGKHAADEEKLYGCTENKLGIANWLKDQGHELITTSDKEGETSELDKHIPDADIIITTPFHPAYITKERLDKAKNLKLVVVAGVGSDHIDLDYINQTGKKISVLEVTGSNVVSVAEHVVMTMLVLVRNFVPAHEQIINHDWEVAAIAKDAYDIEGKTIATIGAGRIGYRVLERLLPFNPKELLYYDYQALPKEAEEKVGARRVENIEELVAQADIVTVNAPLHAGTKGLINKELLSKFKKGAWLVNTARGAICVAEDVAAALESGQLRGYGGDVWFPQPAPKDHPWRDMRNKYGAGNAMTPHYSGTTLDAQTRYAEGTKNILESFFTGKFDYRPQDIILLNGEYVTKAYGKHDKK
The following applies: native NAD^+, cited from earlier work.

Data set [2] concerns the target T2, Malate dehydrogenase (MDH) (Sus scrofa, UniProt P00346).
T2 sequence (P00346 25-338): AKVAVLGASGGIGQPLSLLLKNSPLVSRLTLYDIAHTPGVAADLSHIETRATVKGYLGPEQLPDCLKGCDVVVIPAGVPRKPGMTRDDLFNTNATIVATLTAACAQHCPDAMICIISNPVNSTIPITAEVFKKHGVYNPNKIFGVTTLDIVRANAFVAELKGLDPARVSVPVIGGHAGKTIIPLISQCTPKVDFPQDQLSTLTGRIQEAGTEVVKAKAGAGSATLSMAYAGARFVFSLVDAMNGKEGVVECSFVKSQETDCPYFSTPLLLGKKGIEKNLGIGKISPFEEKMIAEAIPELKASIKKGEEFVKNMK
Conditions: native NAD^+, 37; cited from earlier work.

Data set [3] deals with Glucose dehydrogenase (GDH). Conditions: native NAD^+; cited from earlier work.
Data set [4] has as its target T2, Malate dehydrogenase (MDH). Briefly: Enzymatic reaction assay, competitive inhibition, initial rates. Format: biochemical, Porcine heart mitochondria (sus scrofa).
For data set [5], the system named is formate dehydrogenase (FDH). Conditions: azide anion with FDH; cited from earlier work.
The target in data set [6] is Glucose dehydrogenase (GDH). Briefly: Fluorescence titration. The class given is binding, Bacillus megaterium. Conditions: read-out: Kd (Binary); GDH binary complex; fluorescence experiments; pH 7.5.
For data set [7], the target named is T1, Formate dehydrogenase (FDH). Briefly: Enzymatic reaction assay, initial rates. Format: biochemical.
Data set [8] is described as follows: Solubility of the solid analog. The class given is physicochemical. Conditions: phosphate buffer and methanol at room temperature.
Data set [9] relates to Glucose dehydrogenase (GDH). Nature of the data set: Enzymatic reaction assay, initial rates. The class given is biochemical, Bacillus megaterium. The method, boiled down:
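Commercial Bacillus megaterium GDH in a 1 mL UV cuvette with 0.1 M phosphate buffer, pH 7.5, and azo-NAD+ as coenzyme. Initial rates taken over 2 min from the absorbance rise at 340 nm (azo-NADH). Km and kcat obtained by fitting rates against azo-NAD+ concentration to the Michaelis–Menten equation, with Vmax = [E]·kcat.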

Data set [10] concerns the target T1, Formate dehydrogenase (FDH). Nature of the data set: ITC binding of azo-NAD^+ to formate dehydrogenase. The following applies: Kd (Binary), FDH binary complex, pH 7.5. The procedure, abridged: (§1)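 Isothermal titration calorimetry at pH 7.5 with commercial enzymes: Candida boidinii FDH and porcine heart mitochondrial MDH. Titrations of azo-NAD+ with enzyme; for the MDH ternary complex, malate is present. Heats of dilution subtracted from raw heats. Integrated heats fitted to a single-site binding model to give Kd.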

For data set [11], the target named is T2, Malate dehydrogenase (MDH). Briefly: ITC binding of azo-NAD^+ to malate dehydrogenase. The class given is Porcine heart mitochondria (sus scrofa). Conditions: pH 7.5. The method, boiled down: as §1
The nature of data set [12]: Stability in phosphate buffer by UV absorbance ratio 260/303 nm. The class given is physicochemical. Conditions: phosphate buffer pH 7.5, 24 hrs, 25 °C.
Substrate in data set [13]: [N-]=[N+]=Nc1ccc[n+]([C@@H]2O[C@H](COP(=O)([O-])OP(=O)(O)OC[C@H]3O[C@@H](n4cnc5c(N)ncnc54)[C@H](O)[C@@H]3O)[C@@H](O)[C@H]2O)c1
Nature of the data set: Enzymatic reaction assay, initial rates. The class given is biochemical, Candida boidinii. The following applies: other: FDH, azo-NAD^+ as substrate, 0.1 M phosphate buffer pH 7.5.

[14] abbreviates: azo-NAD^+ as substrate, 0.1 M phosphate buffer pH 7.5.

The Km is the substrate concentration at which the rate is half of its maximum. By kcat is commonly meant the number of substrate molecules converted per active site and unit of time at saturation. A word on the Kd: it is the constant that tells how readily two partners part at equilibrium. As a reminder, the Ki is a dissociation constant, usually derived from enzyme kinetics or from competition with a known ligand. A low value points to tighter binding.

As for `NC(=O)c1ccc[n+]([C@@H]2O[C@H](COP(=O)([O-])OP(=O)(O)OC[C@H]3O[C@@H](n4cnc5c(N)ncnc54)[C@H](O)[C@@H]3O)[C@@H](O)[C@H]2O)c1` [NAD^+, nicotinamide adenine dinucleotide], in data set [1] (Candida Boidinii FDH), the “kcat (turnover number)” value was 3.7 s^−1 and 3.7 ^c s^−1. Besides, the Km is 90 µM in data set [1] (FDH), 140 µM in [2] and 370 µM in [3]. In addition, the kcat in [3] is 390 ^d s^−1; in data set [4] (MDH, native NAD^+, no reference given), 45 s⁻¹.

Regarding `[N-]=[N+]=[N-]` [azide anion], in [5], the binding constant result was “nanomolar”.

For the molecule `[N-]=[N+]=Nc1ccc[n+]([C@@H]2O[C@H](COP(=O)([O-])OP(=O)(O)OC[C@H]3O[C@@H](n4cnc5c(N)ncnc54)[C@H](O)[C@@H]3O)[C@@H](O)[C@H]2O)c1` [azo-NAD^+], the Kd in [6] amounted to 300 µM; in data set [10] it was 63 µM; in data set [11] (Kd (Binary), MDH binary complex) it was 152 µM; in data set [11] (Kd (Ternary), MDH ternary complex with substrate malate) it was 70 µM. Also, the figures for the “behaviour as substrate or inhibitor” value in [7], in [9] and in data set [4] (MDH) were “substrate”, “substrate” and “competitive inhibitor”, respectively. The solubility entry in data set [8] is listed as “soluble”. In addition, in data set [9] (setting [14]), the Km turned out to be 72 µM. In data set [9] (setting [14]), the kcat is 344 s⁻¹. In [12], the “stability (ratio of UV absorbance 260 nm/303 nm unchanged)” value is recorded as “stable”. Also, the affinity in data set [4] corresponds to a Ki of 83 µM.

B1: Formate dehydrogenase (FDH) ([Candida] boidinii) (protein)
chain: T1 sequence (O13437 1-364)
As to B1, in data set [13], the Km is 378 µM and the kcat was 7.5 s⁻¹.
